Source: PubChem (several laboratories)
NPY2 pot ag = human NPY-Y2 potentiation or agonism, primary screen; P49146; cells expressing NPY-Y2, potentiator/agonist read-out; activation, % at 3.6 µM; 0.45% of 220,000 active; in the data active = activation above about 27%;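 note: cells stimulated with NPY near EC25 plus isoproterenol at EC100; 0% = vehicle plus submaximal agonist and 100% = vehicle plus saturating agonist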
Target sequence (P49146 whole entry, looked up): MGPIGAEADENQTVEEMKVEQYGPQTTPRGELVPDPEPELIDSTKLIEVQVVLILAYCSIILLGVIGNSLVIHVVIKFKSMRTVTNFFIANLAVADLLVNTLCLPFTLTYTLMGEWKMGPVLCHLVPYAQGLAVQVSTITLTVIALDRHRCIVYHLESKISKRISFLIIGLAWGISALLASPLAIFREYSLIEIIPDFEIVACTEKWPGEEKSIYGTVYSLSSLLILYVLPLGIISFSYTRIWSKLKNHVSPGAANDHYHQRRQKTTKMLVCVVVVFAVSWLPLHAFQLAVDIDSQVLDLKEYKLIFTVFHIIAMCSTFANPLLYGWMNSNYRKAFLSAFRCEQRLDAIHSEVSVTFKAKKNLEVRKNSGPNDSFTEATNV
NPY1 pot ag = potentiators or agonists of human neuropeptide Y receptor Y1; P25929; NPY-Y1 expressing cells, potentiator/agonist activation; activation, % at 3.6 µM; 0.37% of 220,000 active; in the data active = activation above about 33%, passing the limit was not always enough;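 note: cells stimulated with NPY at EC10 then isoproterenol at EC100; 0% = low agonist plus stimulus and 100% = saturating agonist plus stimulus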
EP2 antag = EP2 receptor (human) inhibition. 0.52% of 260,000 active. AID 1422. C6 glioma cells expressing human EP2, cAMP TR-FRET; cells stimulated with saturating PGE2. inhibition, % at 25 µM;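 active = percent inhibition above 40 after rounding to a whole number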;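 note: rat C6 glioma host cells with rolipram phosphodiesterase inhibitor present; the protocol text gives 20 µM as final concentration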
Target sequence (P43116 whole entry, looked up): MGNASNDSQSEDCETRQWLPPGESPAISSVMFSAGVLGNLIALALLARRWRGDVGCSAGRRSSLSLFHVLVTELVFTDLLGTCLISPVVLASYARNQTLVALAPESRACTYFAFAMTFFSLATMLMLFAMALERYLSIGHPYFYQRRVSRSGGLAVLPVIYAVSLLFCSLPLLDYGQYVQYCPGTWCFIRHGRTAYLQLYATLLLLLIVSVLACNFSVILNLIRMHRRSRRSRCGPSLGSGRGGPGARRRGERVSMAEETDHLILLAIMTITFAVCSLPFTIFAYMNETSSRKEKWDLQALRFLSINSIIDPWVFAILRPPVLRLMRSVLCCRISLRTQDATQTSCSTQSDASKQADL
NPY Y1 blocker = NPY-Y1 (human) receptor antagonism; 1% of 200,000 active; AID 1040; inhibition, % at 3.6 µM; HEK293-CNG Y1 cells, membrane potential fluorescence; NPY at EC95, then isoproterenol; P25929;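 active = inhibition above the campaign mean inhibition of all tested compounds plus 3 SD, cut at about 20% in these data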;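 note: 0% = DMSO wells given NPY plus isoproterenol and 100% = isoproterenol alone without NPY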
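Material: HEK293 Y1/CNG channel cell line; also added: NPY (25 nM), isoproterenol (1 µM), Ro 20-1724 (25 µM); doses: one concentration, 3.6 µM, in 0.4% DMSO; schedule: compound incubation 1 h at room temperature, readout 45 min post-stimulation; technique: membrane potential fluorescence; measure: fluorescence ratio normalized to % inhibition between controls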
NPY Y2 blocker = NPY-Y2 (human) receptor antagonism. P49146. NPY-Y2 expressing cells, antagonist mode. inhibition, % at 2.7 µM. 0.99% of 140,000 active;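 note: 0% = vehicle with agonist challenge and 100% = reference antagonist with challenge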
EP2 mod = EP2 receptor (human) modulation | 0.83% of 260,000 active | P43116 | induction, % at 25 µM | EP2-expressing cells, cAMP HTRF FRET, PGE2 co-stimulation;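 active = compounds whose cAMP rise, as percent of the full-agonist control response, exceeds 60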;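 note: rat C6 glioma line stably carrying human EP2 under a CMV promoter; the protocol text gives 20 µM as final concentration; 100% = response of wells given 1 µM PGE2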
NPY-Y1 ant conf = human NPY-Y1 antagonism, confirmation. shares compounds with NPY Y1 blocker. HEK293-CNG NPY-Y1, membrane potential fluorescence, cAMP; NPY challenge against isoproterenol-raised cAMP. inhibition, % at 3.6 µM. 21% of 1,200 active. AID 1254; in the data active = inhibition above about 20%;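 note: 0% = vehicle with agonist plus stimulus and 100% = stimulus alone without agonist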
NPY-Y2 antag ct = counter-screen for NPY-Y1 antagonists: human NPY-Y2 antagonism; shares compounds with NPY Y1 blocker; HEK293 NPY-Y2 CNG membrane potential fluorescence; cells given NPY, then isoproterenol; inhibition, % at 3.6 µM; 28% of 1,200 active; AID 1255;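 note: 0% = DMSO with agonist challenge and 100% = reference antagonist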
Numbers without * were called inactive; x = no result given. An excerpt weighted towards active compounds, which were near 2.8% of everything screened. Cut-off read from the data, not from the text of the source, unless noted: active = inhibition above about 17%; inactive = the rest.

SMILES	NPY2 pot ag	NPY1 pot ag	EP2 antag	NPY Y1 blocker	NPY Y2 blocker	EP2 mod	NPY-Y1 ant conf	NPY-Y2 antag ct
C=CCc1ccccc1OCC(O)Cn1ccnc1C (centres undefined)	19.6	12.0	5.7	3.2	6.0	-4.9	x	x
CC1(C)CC(N2CCCC2)=CC(=[N+]2CCCCCC2)C1	3.3	-24.6	10.2	26.4*	x	-30.5	22.8*	11.5
CCOC(=O)C1(Cc2cccc(OC)c2)CCN(Cc2cccn2-c2ccccn2)CC1	-29.7	-30.4	6.8	28.8*	x	-6.2	16.7	16.1
COc1ccc(-n2nc(C(=O)N3CCCCC3)c(C)c(C#N)c2=O)cc1	1.4	9.3	13.7	4.7	x	31.2	x	x
COC(=O)Nc1ccc(S(=O)(=O)NCc2ccccn2)cc1	7.6	6.3	4.3	41.3*	x	30.0	4.9	0.4
COc1cccc(/C(C#N)=C/c2c(-c3ccc(Cl)cc3)nc3c(C)cccn23)c1	-4.0	0.2	14.3	22.6*	2.2	8.6	4.2	2.5
Cc1n[nH]c(C)c1C(C)NC(=O)Cn1nc(C(F)(F)F)c2c1CCCC2 (centres undefined)	x	x	10.7	x	x	-1.9	x	x
Fc1ccc(NC(=S)N(CCc2nc3ccccc3[nH]2)C2CCCCC2)cc1	x	x	15.2	x	x	-141.8	x	x
COc1cccc(C(=O)N2CCC(C(N)=O)CC2)c1OC	x	x	5.8	x	x	-6.5	x	x
COc1cccc2c1CCC1CC(=O)CC[C@]21C (some centres undefined)	x	x	11.0	x	x	2.0	x	x
Clc1nc(CN2CCOCC2)nc2sc3c(c12)CCC3	-5.2	-16.9	8.3	-4.3	x	-1.2	x	x
O=C(Nc1ccccc1O)c1ccc(Br)o1	x	x	6.8	x	x	-57.2	x	x
Cc1ccc(Cl)cc1N1CCN(CC(O)COCc2ccco2)CC1 (centres undefined)	-17.2	-47.3	9.3	21.1*	10.2	24.3	12.6	7.2
Cc1oc(-c2ccccc2)nc1Cn1cccc1C1=NC(c2ccccc2)CO1 (centres undefined)	0.0	18.4	10.1	21.6*	9.7	22.8	21.3*	23.9*
Cc1ccc(C(=O)c2cc([N+](=O)[O-])ccc2N2CCOCC2)c(C)c1	-7.5	-3.8	11.8	33.9*	2.8	22.3	5.8	21.9*
CCOc1cccc2sc(N(CCN(CC)CC)C(=O)c3ccc(S(=O)(=O)N4CCCCC4)cc3)nc12	-6.6	-4.9	4.3	25.7*	x	-4.2	3.5	4.6
O=c1[nH]c2c(Br)cnc([N+](=O)[O-])c2[nH]1	3.6	-13.3	3.1	x	x	50.1	x	x
CCOC(=O)c1sc(NC(=O)C(CC)c2ccccc2)nc1C (centres undefined)	x	x	10.8	x	x	-29.6	x	x
O=C(Cn1nnc(-c2ccc(Cl)cc2)n1)NCC1CC1	x	x	20.9	x	x	-34.9	x	x
Cc1ccc(C)c(OCC(=O)N/N=C/c2c(C)nn(-c3ccccc3)c2Cl)c1	-17.9	-5.4	x	21.1*	11.9	32.2	5.3	12.3
CC(=O)Nc1ccc(S(=O)(=O)Nc2nc(C)cc(-n3nc(C)cc3C)n2)cc1	-5.9	-20.6	12.5	22.4*	5.2	4.2	9.5	9.5
CCOC(=O)Cn1nnnc1CN(Cc1cc2ccc(C)c(C)c2[nH]c1=O)CC1CCCO1 (centres undefined)	x	x	10.5	x	x	-8.4	x	x
Cc1ccc(C2CC2c2n[nH]c(=S)n2-c2cccc(C)c2)cc1 (centres undefined)	-4.7	-5.4	6.2	-2.9	x	29.7	x	x
CC(C)CC(c1nnnn1C(C)C)N1CCN(c2cccc(Cl)c2)CC1 (centres undefined)	-36.5	-2.0	7.3	36.6*	12.8	1.8	12.9	5.3
COc1ccc(-c2noc(CCCOc3ccccc3)n2)cc1OC	-27.4	-38.9	5.1	25.1*	12.8	0.4	12.7	13.0
SMILES	NPY2 pot ag	NPY1 pot ag	EP2 antag	NPY Y1 blocker	NPY Y2 blocker	EP2 mod	NPY-Y1 ant conf	NPY-Y2 antag ct
CC1CC(C)C[N+](=C2C=C(N3CCCC3)CC(C)(C)C2)C1 (centres undefined)	15.4	-10.2	7.0	42.1*	x	-44.1	30.7*	12.8
CCOC(=O)C1=NN(c2ccccc2)C(=O)C1	-25.5	15.7	12.1	x	x	17.0	x	x
COC(=O)c1sccc1NC(=O)CSc1cccc(Cl)c1Cl	-30.0	-34.3	x	23.6*	12.1	61.0*	5.5	9.2
COc1ccc(S(=O)(=O)N2CCC(C(=O)Nc3cccc(C)c3)CC2)cc1OC	x	x	6.5	x	x	-55.3	x	x
COC(=O)CSc1nc(C)cc(Oc2ccccc2)n1	-11.7	-7.8	10.1	6.4	2.7	12.4	x	x
Cc1ccc2[nH]c(=O)c(CN(C(=O)Nc3ccc(Cl)cc3)C3CCCC3)cc2c1	x	x	9.4	x	x	-86.6	x	x
Cc1cc(C)cc(OCC(=O)N2CCOCC2)c1	x	x	3.3	x	x	-21.5	x	x
CC1CCN(CCC(=O)Nc2ccccc2Cl)CC1	x	x	10.9	x	x	-52.0	x	x
Cc1cc(/C=C2/SC(=S)N(c3cccc(C(F)(F)F)c3)C2=O)c(C)n1-c1cccnc1	6.7	-77.8	23.3	48.3*	13.3	x	35.1*	24.4*
CN(C)CCCOc1ccc(C(C)(C)c2ccccc2)cc1	-33.7	-48.8	12.8	22.8*	12.9	-29.1	14.3	22.5*
Cc1nn(-c2ccccc2)c(Oc2ccc(F)cc2)c1/C=N/n1cnnc1	3.9	-0.3	11.1	20.2*	4.3	14.6	4.8	0.8
Cc1ccc(-n2nc3c(c2NC(=O)C(C)(C)C)CSC3)c(C)c1	-0.5	13.4	8.6	-1.0	4.8	36.1	x	x
Clc1ccc(-c2nnc(-c3ccccc3Cl)o2)cc1	-4.1	-12.1	4.8	25.3*	7.3	28.8	7.7	7.6
c1ccc(-c2ccccc2OCCCN2CCCCCC2)cc1	-9.9	-14.9	6.9	26.1*	x	-17.7	11.5	12.7
COc1ccc(-n2c(CCC(=O)O)ccc2-c2ccccc2)cc1	-22.6	-2.4	2.2	26.6*	x	6.1	12.8	12.2
CCc1n[nH]c(=S)n1/N=C/c1ccc(N(C)c2ccccc2)cc1	-31.8	-15.7	7.9	35.2*	x	58.4	18.0	10.7
O=C(Nn1c(C2CCC2)nc2ccccc2c1=O)c1ccccc1	x	x	10.4	x	x	-1.1	x	x
C=CCOc1c(CN2CCC(NC(C)=O)(c3ccc(F)cc3)CC2)cccc1OC	x	x	10.3	x	x	-43.6	x	x
COc1cc(C2C(C#N)=C(N)OC3=C2C(=O)CC(C)(C)C3)cc(Br)c1O (centres undefined)	x	x	15.2	x	x	-0.6	x	x
CCOc1ccc2[nH]c(=O)c(CN(CCCO)C(CC)c3nnnn3CCOC)cc2c1 (centres undefined)	x	x	10.5	x	x	-3.2	x	x
